Assay results taken from ChEMBL document CHEMBL2202989, “New adamantane phenylalkylamines with σ-receptor binding affinity and anticancer activity, associated with putative antagonism of neuropathic pain” (J Med Chem, 2012).

System: BXPC-3
Assay: Cell cycle arrest in human BxPC3 cells assessed as accumulation at G1 phase at 5 uM after 24 hrs using propidium iodide staining by FACS analysis (reference value: 41 %)
Assay type: functional
In short: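 Cells were plated 24 h before treatment and exposed for 24 h at final 0.5, 5, 15 and 50 μM in 0.5% DMSO, against vehicle-treated controls. Cells were then trypsinised and fixed in cold ethanol for 3 h at 4 °C. They were stained in a mix of RNase (200 μg/mL) and PI (1 mg/mL) for 45 min at room temperature in the dark. Flow cytometry used 488 nm excitation and 10 000 gated cells. Phase percentages were assigned from DNA content.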

## CN1CCN(CCCc2ccc(C(c3ccccc3)C34CC5CC(CC(C5)C3)C4)cc2)CC1 (stereo unspecified)
  Activity: 53%
